Data taken from ChEMBL document CHEMBL1129929, “Analogues of methotrexate in rheumatoid arthritis. 1. Effects of 10-deazaaminopterin analogues on type II collagen-induced arthritis in mice” (J Med Chem, 1997).

Columns and labels:
Mus musculus [1] = test: Tested for antiinflammatory activity on mouse type II collagen arthritis as Paw swelling* of all animals in each group on day 23 at intraperitoneal dose of 12 mg/kg; assay type: functional
Summary of the method: (§1)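 DBA/1 mice immunized with bovine type II collagen (Courtenay method, modified), antigen booster at day 21. Compounds given ip from 2 days before the first collagen challenge, then every 2 days. Hind paw dimensions (mm) measured for both limbs of all animals, expressed as mean ± SD. Eight mice per dose; untreated controls pooled from four experiments (48 animals).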

Mus musculus [2] = test: Tested for antiinflammatory activity on mouse type II collagen arthritis as Paw swelling* of all animals in each group on day 37 at intraperitoneal dose of 12 mg/kg; assay type: functional; summary of the method: as §1
Mus musculus [3] = test: Incidence of disease(mouse type II collagen arthritis) was scored as the percentage of animals within each experimental group that exhibited joint or limb inflammation on day 23 at intraperitoneal dose of 12 mg/kg (1 animal died); assay type: functional
Summary of the method: (§2)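 DBA/1 mice immunised with bovine type II collagen, booster at day 21 (modified Courtenay model). Compound given intraperitoneally from 2 days before the first collagen challenge, then every 2 days. Incidence is the percentage of animals per group showing joint or limb inflammation, scored visually on days 23, 30, 37 and 44.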

Mus musculus [4] = test: Incidence of disease(mouse type II collagen arthritis) was scored as the percentage of animals within each experimental group that exhibited joint or limb inflammation on day 30 at intraperitoneal of dose 12 mg/kg (1 animal died); assay type: functional; summary of the method: as §2
Mus musculus [5] = test: Incidence of disease(mouse type II collagen arthritis) was scored as the percentage of animals within each experimental group that exhibited joint or limb inflammation on day 44 at intraperitoneal of dose 12 mg/kg; d means 3 animals died; assay type: functional, organism-based; parameters: dose 12 mg/kg; settings: at 12 mg/kg
Summary of the method: (§3)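 DBA/1 mice were immunized with bovine type II collagen (modified Courtenay method), with a collagen booster on day 21. Compounds were given ip starting 2 days before the first collagen challenge and every 2 days thereafter. Incidence was the percentage of animals per group with joint or limb inflammation, scored on days 23, 30, 37 and 44.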

Mus musculus [6] = test: Incidence of disease(mouse type II collagen arthritis) was scored as the percentage of animals within each experimental group that exhibited joint or limb inflammation on day 37 at intraperitoneal of dose 12 mg/kg (1 animal died); assay type: functional; summary of the method: as §2
Mus musculus [7] = test: Tested for antiinflammatory activity on mouse type II collagen arthritis as Paw swelling* of all animals in each group on day 44 at intraperitoneal dose of 12 mg/kg; d means 3 animals died; assay type: functional, organism-based; parameters: dose 12 mg/kg; summary of the method: as §1
Mus musculus [8] = test: Tested for antiinflammatory activity on mouse type II collagen arthritis as Paw swelling* of all animals in each group on day 30 at intraperitoneal dose of 12 mg/kg; assay type: functional; summary of the method: as §1
Mus musculus [9] = test: Incidence of disease(mouse type II collagen arthritis) was scored as the percentage of animals within each experimental group that exhibited joint or limb inflammation on day 23 at intraperitoneal dose of 12 mg/kg; assay type: functional; summary of the method: as §3
Mus musculus [10] = test: Incidence of disease(mouse type II collagen arthritis) was scored as the percentage of animals within each experimental group that exhibited joint or limb inflammation on day 30 at intraperitoneal of dose 18 mg/kg; assay type: functional; summary of the method: as §3
Mus musculus [11] = test: Incidence of disease(mouse type II collagen arthritis) was scored as the percentage of animals within each experimental group that exhibited joint or limb inflammation on day 37 at intraperitoneal of dose 12 mg/kg; assay type: functional; summary of the method: as §3
Mus musculus [12] = test: Tested for antiinflammatory activity on mouse type II collagen arthritis as Paw swelling* of all animals in each group on day 23 at intraperitoneal dose of 18 mg/kg; assay type: functional; summary of the method: as §1
Mus musculus [13] = test: Incidence of disease(mouse type II collagen arthritis) was scored as the percentage of animals within each experimental group that exhibited joint or limb inflammation on day 44 at intraperitoneal of dose 18 mg/kg; assay type: functional; summary of the method: as §3
Mus musculus [14] = test: Tested for antiinflammatory activity on mouse type II collagen arthritis as Paw swelling* of all animals in each group on 30 at intraperitoneal dose of 18 mg/kg; assay type: functional
Summary of the method: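 DBA/1 mice were challenged with bovine type II collagen and boosted on day 21. Dosing was ip from 2 days before the initial challenge, then every 2 days, with eight animals per dose. Hind paw dimensions (mm) were measured for both limbs of all animals and given as mean ± SD. Untreated controls were pooled from four experiments (48 animals).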

Mus musculus [15] = test: Incidence of disease(mouse type II collagen arthritis) was scored as the percentage of animals within each experimental group that exhibited joint or limb inflammation on day 23 at intraperitoneal dose of 18 mg/kg; assay type: functional; summary of the method: as §3
Mus musculus [16] = test: Incidence of disease(mouse type II collagen arthritis) was scored as the percentage of animals within each experimental group that exhibited joint or limb inflammation on day 30 at intraperitoneal of dose 12 mg/kg; assay type: functional; summary of the method: as §3
Mus musculus [17] = test: Tested for antiinflammatory activity on mouse type II collagen arthritis as Paw swelling* of all animals in each group on day 37 at intraperitoneal dose of 18 mg/kg; assay type: functional; summary of the method: as §1
Mus musculus [18] = test: Tested for antiinflammatory activity on mouse type II collagen arthritis as Paw swelling* of all animals in each group on day 44 at intraperitoneal dose of 18 mg/kg; assay type: functional; summary of the method: as §1
Mus musculus [19] = test: Incidence of disease(mouse type II collagen arthritis) was scored as the percentage of animals within each experimental group that exhibited joint or limb inflammation on day 44 at intraperitoneal of dose 12 mg/kg; assay type: functional; summary of the method: as §3
Mus musculus [20] = test: Incidence of disease(mouse type II collagen arthritis) was scored as the percentage of animals within each experimental group that exhibited joint or limb inflammation on day 37 at intraperitoneal of dose 18 mg/kg; assay type: functional; summary of the method: as §3
Mus musculus [21] = test: Tested for antiinflammatory activity on mouse type II collagen arthritis as Paw swelling* of all animals in each group on day 44 at intraperitoneal dose of 12 mg/kg; assay type: functional; summary of the method: as §1

In the case of `Nc1nc(N)c2nc(CCc3ccc(C(=O)NC(CCC(=O)O)C(=O)O)nc3)cnc2n1` (centres undefined), the Paw swelling (Mus musculus [1]) is reported as 2.14 mm, the Paw swelling (Mus musculus [2]) is reported as 2.07 mm and the Animals (Mus musculus [3]) is reported as 0%. The Animals (Mus musculus [4]) was 0%, the Animals (Mus musculus [5]) was “Three animals died” and the Animals (Mus musculus [6]) was 0%. For the same molecule, the Paw swelling (Mus musculus [7]) was “Three animals died” and the Paw swelling (Mus musculus [8]) was 2.11 mm.

In the case of `CCC(Cc1cnc2nc(N)nc(N)c2n1)c1ccc(C(=O)N[C@@H](CCC(=O)O)C(=O)O)cc1` (some centres undefined) [EDATREXATE], the Paw swelling (Mus musculus [1]) is reported as 2.26 mm, the Animals (Mus musculus [9]) is reported as 25% and the Animals (Mus musculus [10]) is reported as 0%. The Animals (Mus musculus [11]) was 38%, the Paw swelling (Mus musculus [12]) was 2.18 mm and the Paw swelling (Mus musculus [2]) was 2.34 mm. The Animals (Mus musculus [13]) was 12%, the Paw swelling (Mus musculus [14]) was 2.24 mm and the Animals (Mus musculus [15]) was 12%. For the same molecule, the Animals (Mus musculus [16]) was 25%, the Paw swelling (Mus musculus [17]) was 2.19 mm and the Paw swelling (Mus musculus [8]) was 2.28 mm. The Paw swelling (Mus musculus [18]) was 2.18 mm, the Animals (Mus musculus [19]) was 50% and the Animals (Mus musculus [20]) was 12%. The Paw swelling (Mus musculus [21]) was 2.32 mm.
